Compound activity as filed in PubChem.
TRPC4 act: TRPC4 (mouse) channel activation | HEK293 TRPC4beta/mu-opioid, Fluo4 calcium fluorescence; active compounds read high | B-score at 10 µM | 0.49% of 310,000 active;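 active = B-score above 5 SD of library B-scores, and initial fluorescence ratio not above library mean plus 5 SD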;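 note: positive B-score marks a calcium rise read as TRPC4 activation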
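Incubation: 45 min room-temperature Fluo4 loading, 110 s read / System: HEK293 cells stably co-expressing mouse TRPC4beta and mu-opioid receptor / Signal: Fluo4 fluorescence, kinetic / Control set: buffer (low) and maximal DAMGO (high) / Measure: integrated baseline-normalised fluorescence ratio, converted to per-well B score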
TRPC6 activator: mouse TRPC6 channel activation; HEK293-TRPC6 membrane potential dye fluorescence; active compounds read high; B-score at 10 µM; 0.13% of 310,000 active; AID 2550;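 active = B-score of the integrated fluorescence ratio above library mean plus 3 SD, and starting fluorescence ratio within library mean plus 5 SD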;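 note: higher score means more depolarization so channel activation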
TRPC6 inhibitor: mouse TRPC6 channel inhibition; Q61143; HEK293-TRPC6, membrane potential dye, ACh-evoked depolarization; active compounds read low; B-score at 10 µM; 1.1% of 310,000 active; AID 2553;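 active = B-score under library mean minus 3 SD, initial fluorescence not abnormally high, positive integrated signal ratio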;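 note: B-score derived from integrated fluorescence ratio over the kinetic read; more negative B-score means stronger inhibition of depolarization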
TRPC4 block: TRPC4 (mouse) channel inhibition; Q9QUQ5; HEK293 TRPC4beta/mu-opioid, DAMGO-evoked Fluo4 calcium flux; active compounds read low; B-score at 10 µM; 0.39% of 300,000 active;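 active = B-score over 3 SD under the library average, no early fluorescence shift, positive overall ratio signal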
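Material: HEK293 cells with stable TRPC4beta plus mu-opioid receptor expression; probe or stimulus: DAMGO in two steps, submaximal then maximal; technique: Fluo4 calcium fluorescence by kinetic imaging, 5 s 1 Hz baseline; measure: integrated fluorescence ratio relative to baseline, converted to per-well B score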
TRPC4 potent: allosteric potentiators of mouse TRPC4 channel; HEK293 TRPC4beta/mu-opioid, DAMGO EC20, Fluo-4 Ca2+ flux; active compounds read high; B-score at 10 µM; 0.42% of 310,000 active;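 active = B-score of calcium response area above 5 SD of library B-scores, with initial fluorescence ratio within 5 SD of library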;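 note: B-score of integrated fluorescence ratio over time as area under calcium response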
HEK293 TRPC6 ctr: parental HEK293 nonspecific activity of TRPC6 modulators; shares compounds with TRPC6 inhibitor; membrane potential dye fluorescence; membrane potential signal change, % at 10 µM; 51% of 2,400 active;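 active = membrane potential signal moves up or down beyond 5 SD from buffer-only wells, on both duplicate plates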
HEK293 MPD ctr 2: parental HEK293 nonspecific activity of TRPC6 modulators, second screen; inhibition, % at 10 µM; membrane potential dye fluorescence; after compound, maximal acetylcholine stimulation; 14% of 2,400 active; AID 488926; shares compounds with TRPC6 inhibitor;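 active = membrane potential signal drops by more than 5 SD from the mean control signal, in both duplicate plates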;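 note: plate controls were acetylcholine ECmax control wells for no effect and buffer only wells for full effect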
TRPC4/MOR mod: selectivity of TRPC6 modulators against mouse TRPC4 | shares compounds with TRPC6 inhibitor | HEK293 TRPC4/mu-opioid, membrane potential fluorescence | percent change from control (negative = decrease, positive = increase), % at 10 µM | 69% of 2,400 active;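 active = membrane potential signal moved up or down beyond 5 SD of buffer control wells, in both duplicate plates, actives on both sides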;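 note: plate controls were assay buffer wells for no effect and DAMGO maximal-effect wells for full effect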
TRPC4 ctr inh 2: second check of whether TRPC6 modulators also affect mouse TRPC4; shares compounds with TRPC6 inhibitor; HEK293 TRPC4/mu-opioid, membrane potential dye fluorescence; stimulated with maximal-effect DAMGO; inhibition, % at 10 µM; 55% of 2,400 active;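 active = drop in membrane potential signal beyond 5 SD of the control wells in both duplicate plates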;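 note: TRPC4 counter screen for TRPC6 hits run under conditions tuned for TRPC6 not TRPC4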
TRPC6 inh conf: mouse TRPC6 inhibitor confirmation. shares compounds with TRPC6 inhibitor. HEK293-TRPC6, membrane potential dye, ACh-evoked depolarization. inhibition, % at 10 µM. 43% of 3,300 active. AID 488960;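 active = fluorescence ratio falls more than 5 SD below the full-stimulation control mean, in both duplicate runs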;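 note: integrated fluorescence ratio of peak minus minimum over baseline after agonist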
TRPC6 act conf: confirmation of mouse TRPC6 activators. HEK293-TRPC6 membrane potential dye fluorescence, FDSS. activation, % at 10 µM. shares compounds with TRPC6 inhibitor. AID 488961. 11% of 2,800 active;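 active = ratio signal rise beyond 5 SD above unstimulated control wells' mean, seen in both duplicate runs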;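 note: plate controls were buffer EC0 wells for no effect and acetylcholine ECmax response for full effect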
* = called active by the depositor; i = inactive; nt = no result given. Rows were chosen to be rich in hits. Some 2.3% of all compounds tested hit in one or more screens of this group.

SMILES	TRPC4 act	TRPC6 activator	TRPC6 inhibitor	TRPC4 block	TRPC4 potent	HEK293 TRPC6 ctr	HEK293 MPD ctr 2	TRPC4/MOR mod	TRPC4 ctr inh 2	TRPC6 inh conf	TRPC6 act conf
Clc1ccc(C2Nc3cccc4cccc(c34)N2)cc1	i	i	i	i	i	nt	nt	nt	nt	nt	nt
CCOC(=O)Cn1c(C)cc(=O)c2cccc(C)c21	i	i	-7.7*	i	i	-270%*	i	-44%*	40%*	i	i
CCOC(=O)C1CCN(CC(O)COc2ccc(C(C)(C)CC)cc2)CC1 (stereo not given)	i	i	i	i	i	nt	nt	nt	nt	nt	nt
COc1ccc(Cl)cc1NC(=O)CCN1CCN(Cc2ccccc2)CC1	i	i	i	i	i	nt	nt	nt	nt	nt	nt
O=C(Nc1ccncc1)c1ccc(N2CCCC2=O)cc1	i	i	-7.1*	i	i	-238%*	i	-42%*	34%*	i	i
COc1ccc2c(c1)c1c3n2CCN(C)C3=NCC1	i	i	-13*	i	i	-290%*	90%*	-44%*	46%*	58%*	i
N=c1c(C(=O)NCC2CCCO2)cc2c(=O)n3ccccc3nc2n1Cc1ccccc1 (stereo not given)	i	i	-7.4*	i	i	-125%*	78%*	-28%*	38%*	45%*	i
CC(C)c1cccc(C(C)C)c1OCCCCCN1CCOCC1	i	i	i	i	i	nt	nt	nt	nt	nt	nt
CC(C)(C)[C@H]1C=C(C(=O)Nc2ccccc2)O[C@@H](OCc2ccc(CO)cc2)C1	i	i	i	i	i	nt	nt	nt	nt	nt	nt
COc1ccc(C2C(C#N)=C(N)N(c3ccccc3C#N)C3=C2C(=O)CCC3)cc1CN1CCCC1 (stereo not given)	i	i	i	i	i	nt	nt	nt	nt	nt	nt
Cc1ccc(C(=O)COC(=O)C2CC(=O)N(c3nc(-c4ccccc4)cs3)C2)cc1 (stereo not given)	i	i	i	i	i	nt	nt	nt	nt	nt	nt
O=c1[nH]c(SCc2ccccc2Cl)nc2c1CCC2	i	i	i	i	i	nt	nt	nt	nt	nt	nt
COc1ccccc1/C=C/C=C(\C#N)C(=O)NC(C)c1ccccc1 (stereo not given)	i	i	i	i	i	nt	nt	nt	nt	nt	nt
O=C(CN1CCN(c2ccc(F)cc2)CC1)Nc1nccs1	i	i	i	i	i	nt	nt	nt	nt	nt	nt
O=C(COc1ccccc1F)N1CCN(S(=O)(=O)/C=C/c2ccccc2)CC1	i	i	i	i	i	nt	nt	nt	nt	nt	nt
Cc1ccc(-c2csc(=Nc3cccnc3)n2CCCn2ccnc2)cc1C	i	i	-5.4*	i	i	106%*	i	15%*	65%*	44%*	nt
Cc1ccc(CN2CCN(Cc3nc4ccccc4nc3C)CC2CCO)cc1 (stereo not given)	i	i	i	i	i	nt	nt	nt	nt	nt	nt
CN(C)CCCN1c2ccc([N+](=O)[O-])cc2CCc2cc([N+](=O)[O-])ccc21	i	i	-12*	i	i	-358%*	86%*	-60%*	84%*	83%*	i
Cc1cccc2c(=O)cc(C)n(CC(=O)N3CCCCC3)c12	i	i	-6.2*	i	i	-260%*	i	-46%*	28%*	i	i
CCOc1ccc(OCc2ccc(C(=O)NCc3ccncc3)o2)cc1	i	i	i	i	i	nt	nt	nt	nt	nt	nt
Cn1nc(-c2ccccc2)cc1NS(=O)(=O)c1ccccc1	i	i	i	i	i	nt	nt	nt	nt	nt	nt
